Reference: ChEMBL document CHEMBL1133719, “Synthesis and preliminary biological evaluations of CC-1065 analogues: effects of different linkers and terminal amides on biological activity” (J Med Chem, 2000)
“And” between values parts separate entries of the source, which are not always exact repeats. Equal values may be shown once.

How the values were obtained:
HT-29 = test: Cytotoxicity against NCI tumor panel, HT-29 colon cancer cell line; assay type: functional, cell-based; conditions: Homo sapiens
In short: (§1)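 Performed by NCI with the sulforhodamine B (SRB) method on its human tumour cell panel, using a 48-h drug incubation.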

786-0 = test: Cytotoxicity against NCI tumor panel, 786-0 renal cancer cell line; assay type: functional, cell-based; conditions: Homo sapiens
In short: (§2)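 NCI cell-line panel screen run by the National Cancer Institute; sulforhodamine B (SRB) readout after 48-h drug incubation.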

HCC 2998 = test: Cytotoxicity against NCI tumor panel, HCC_2998 colon cancer cell line; assay type: functional, cell-based; conditions: Homo sapiens; in short: as §2
Mus musculus [1] = test: Antitumor activity in mice bearing B16BL6 melanoma at a dose of 50 ug/kg; survivors for 90 days was reported; assay type: functional
In short: (§3)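 B16BL6 cells were cultured as monolayers, and 10⁶ cells were injected ip on day 0 into female BDF1 mice (4-6 weeks, 8 per group). Drug in dimethylacetamide was diluted in DMA/Cremophor/water (1:5:44) and 0.1 mL given ip on days 1, 5 and 9. %ILS came from median survival of dying animals; 90-day survivors were counted; mean weight change covered days 1-10.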

UACC-62 = test: Cytotoxicity against NCI tumor panel, UACC-62 melanoma cancer cell line; assay type: functional, cell-based; conditions: Homo sapiens; in short: as §1
Mus musculus [2] = organism: Mus musculus; test: Hematological effects in female CDF1 mice at the dose of 50 ug, in red blood cells; assay type: functional
In short: (§4)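 Non-tumor-bearing female CDF1 mice, 10 per group. Drugs were dissolved in DMSO, diluted in 30% DMSO/0.5% glucose, and given as a single ip dose on day 1 (doses per kg). Blood was sampled on day 27 for WBC, platelet, RBC and MCHC counts. Values are medians of 10 mice.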

PC-3 = test: Cytotoxicity against NCI tumor panel, PC-3 prostate cancer cell line; assay type: functional, cell-based; conditions: Homo sapiens; in short: as §1
CCRF-CEM = test: Cytotoxicity against NCI tumor panel, CCRF-CEM leukemia cell line; assay type: functional, cell-based; conditions: Homo sapiens; in short: as §2
SW-620 = test: Cytotoxicity against NCI tumor panel, SW_620 colon cancer cell line; assay type: functional, cell-based; conditions: Homo sapiens; in short: as §1
Mus musculus [3] = organism: Mus musculus; test: Antitumor activity in mice bearing B16BL6 melanoma; survivors for 90 days was reported
SR = test: Cytotoxicity against NCI tumor panel, SR leukemia cell line; assay type: functional, cell-based; conditions: Homo sapiens; in short: as §1
SK-MEL-2 = test: Cytotoxicity against NCI tumor panel,SK-MEL2 melanoma cancer cell line; assay type: functional, cell-based; conditions: Homo sapiens; in short: as §1
Mus musculus [4] = organism: Mus musculus; test: Mean body weight change between 1-10 days; assay type: functional
In short: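 Female BDF1 mice (4-6 weeks old, 8 per group) were inoculated ip with 10⁶ B16BL6 melanoma cells on day 0. Drugs in dimethylacetamide were diluted in DMA:Cremophor:water (1:5:44) and given ip at 0.1 mL on days 1, 5 and 9 (doses per kg). Read-outs were %ILS = (T/C − 1) × 100 on median survival of dying animals only, mean body weight change from day 1 to day 10 (g/mouse), and 90-day survivors.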

M14 = test: Cytotoxicity against NCI tumor panel, M14 melanoma cancer cell line; assay type: functional, cell-based; conditions: Homo sapiens; in short: as §1
EKVX = test: Cytotoxicity against NCI tumor panel, EKVX non small-cell lung cancer cell line; assay type: functional, cell-based; conditions: Homo sapiens; in short: as §2
MDA-MB-231 = test: Cytotoxicity against NCI tumor panel, MDA-MB-231/ATCC breast cancer cell line; assay type: functional, cell-based; conditions: Homo sapiens; in short: as §1
SK-MEL-5 = test: Cytotoxicity against NCI tumor panel, SKMEL-5 melanoma cancer cell line; assay type: functional, cell-based; conditions: Homo sapiens; in short: as §1
SF-268 = test: Cytotoxicity against NCI tumor panel, SF-268 CNS cancer cell line; assay type: functional, cell-based; conditions: Homo sapiens; in short: as §1
OVCAR-3 = test: Cytotoxicity against NCI tumor panel, OVCAR-3 ovarian cancer cell line; assay type: functional, cell-based; conditions: Homo sapiens; in short: as §1
HCT-116 = test: Cytotoxicity against NCI tumor panel, HCT116 colon cancer cell line; assay type: functional, cell-based; conditions: Homo sapiens; in short: as §2
NCI-H23 = test: Cytotoxicity against NCI tumor panel, NCI-H 23 non small-cell lung cancer cell line; assay type: functional, cell-based; conditions: Homo sapiens; in short: as §1
Mus musculus [5] = organism: Mus musculus; test: Mean body weight change
SNB-19 = test: Cytotoxicity against NCI tumor panel, SNB-19 CNS cancer cell line; assay type: functional, cell-based; conditions: Homo sapiens; in short: as §1
Mus musculus [6] = test: Antitumor activity in mice bearing B16BL6 melanoma at a dose of 100 ug/kg; survivors for 90 days was reported; assay type: functional; in short: as §3
RPMI-8226 = test: Cytotoxicity against NCI tumor panel, RPMI-8226 leukemia cell line; assay type: functional, cell-based; conditions: Homo sapiens; in short: as §1
SNB-75 = test: Cytotoxicity against NCI tumor panel, SNB-75 CNS cancer cell line; assay type: functional, cell-based; conditions: Homo sapiens; in short: as §1
Mus musculus [7] = test: Antitumor activity was tested in mice and percent increase of life span at a dose of 100 ug/kg was reported; assay type: functional; in short: as §3
MCF7 = test: Cytotoxicity against NCI tumor panel, MCF-7 breast cancer cell line; assay type: functional, cell-based; conditions: Homo sapiens; in short: as §1
Mus musculus [8] = test: Antitumor activity in mice bearing L1210 Leukemia at a dose of 30 ug/kg; survivors for 60 days was reported; assay type: functional
In short: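 Female CDF1 mice, 10 per group, got 100 L1210 cells ip on day 0. Drug in DMSO was diluted with 30% DMSO in 0.5% glucose and dosed ip on days 1, 5 and 9. Long-term (60-day) survivors are given as percent of the group.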

NCI/ADR-RES = test: Cytotoxicity against NCI tumor panel, NCI/ADR-RES breast cancer cell line; assay type: functional, cell-based; conditions: Homo sapiens; in short: as §1
HOP-62 = test: Cytotoxicity against NCI tumor panel, HOP-62 non small-cell lung cancer cell line; assay type: functional, cell-based; conditions: Homo sapiens; in short: as §2
LOX IMVI = test: Cytotoxicity against NCI tumor panel, […] melanoma cancer cell line; assay type: functional, cell-based; conditions: Homo sapiens; in short: as §1
ACHN = test: Cytotoxicity against NCI tumor panel, ACHN renal cancer cell line; assay type: functional, cell-based; conditions: Homo sapiens; in short: as §2
A498 = test: Cytotoxicity against NCI tumor panel, A-498 renal cancer cell line; assay type: functional, cell-based; conditions: Homo sapiens; in short: as §2
KM12 = test: Cytotoxicity against NCI tumor panel, KM12 colon cancer cell line; assay type: functional, cell-based; conditions: Homo sapiens; in short: as §1
Mus musculus [9] = test: Antitumor activity was tested in mice and percent increase of life span at a dose of 50 ug/kg was reported; assay type: functional; in short: as §3
SF-539 = test: Cytotoxicity against NCI tumor panel, SF-539 CNS cancer cell line; assay type: functional, cell-based; conditions: Homo sapiens; in short: as §1
K562 = test: Cytotoxicity against NCI tumor panel, K-562 leukemia cell line; assay type: functional, cell-based; conditions: Homo sapiens; in short: as §1
MOLT-4 = test: Cytotoxicity against NCI tumor panel, MOLT-4 leukemia cell line; assay type: functional, cell-based; conditions: Homo sapiens; in short: as §1
Mus musculus [10] = organism: Mus musculus; test: Hematological effects in female CDF1 mice at the dose of 50 ug, in platelet cells; assay type: functional; in short: as §4
UO-31 = test: Cytotoxicity against NCI tumor panel, U031 renal cancer cell line; assay type: functional, cell-based; conditions: Homo sapiens; in short: as §1
HL-60 = test: Cytotoxicity against NCI tumor panel, HL-60(TB) leukemia cell line; assay type: functional, cell-based; conditions: Homo sapiens; in short: as §2
Mus musculus [11] = organism: Mus musculus; test: Mean corpuscular haemoglobin concentration; assay type: functional
In short: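 Non-tumour-bearing female CDF1 mice, 10 per group. Drug was dissolved in DMSO, diluted in 30% DMSO/0.5% glucose, and given as a single ip dose on day 1. Blood was sampled on day 27 for WBC, platelet, RBC and MCHC measurements. Values are medians of 10 mice, with saline or vehicle controls.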

UACC-257 = test: Cytotoxicity against NCI tumor panel, UACC-257 melanoma cancer cell line; assay type: functional, cell-based; conditions: Homo sapiens; in short: as §1
MDA-N = test: Cytotoxicity against NCI tumor panel, MDA-N breast cancer cell line; assay type: functional, cell-based; conditions: Homo sapiens; in short: as §1
NCI-H522 = test: Cytotoxicity against NCI tumor panel, NCI-H522 non small-cell lung cancer cell line; assay type: functional, cell-based; conditions: Homo sapiens; in short: as §1
[12] = Minimal drug concentration necessary to inhibit incorporation of [3H]thymidine in U937 Leukemia cells; assay type: functional, cell-based, Homo sapiens

## CC(=O)Nc1ccc2[nH]c(C(=O)Nc3ccc4[nH]c(C(=O)N5CC(CCl)c6c5cc(O)c5ccccc65)cc4c3)cc2c1 (configuration not stated)
HT-29
  IC50: 1.34 nM
786-0
  IC50: 1.66 nM
HCC 2998
  IC50: 4.03 nM
Mus musculus [1]
  No. of survivors: 0
UACC-62
  IC50: 0.419 nM
Mus musculus [2]
  RBC: 8.72 10e6 ul-1
PC-3
  IC50: 2.03 nM
CCRF-CEM
  IC50: 3.14 nM
SW-620
  IC50: 2.36 nM
Mus musculus [3]
  No. of survivors: 0
SR
  IC50: 0.562 nM
SK-MEL-2
  IC50: 2.11 nM
Mus musculus [4]
  Weight: 1.1 g and 0.3 g and 0.9 g
M14
  IC50: 1.48 nM
EKVX
  IC50: 2.39 nM
MDA-MB-231
  IC50: 5.97 nM
SK-MEL-5
  IC50: 1.11 nM
SF-268
  IC50: 0.212 nM
OVCAR-3
  IC50: 3.51 nM
HCT-116
  IC50: 0.495 nM
NCI-H23
  IC50: 1.36 nM
Mus musculus [5]
  Weight: 16%
SNB-19
  IC50: 2.59 nM
Mus musculus [6]
  No. of survivors: 1
RPMI-8226
  IC50: 8.98 nM
SNB-75
  IC50: 0.513 nM
Mus musculus [7]
  ILS at 0.1 mg/kg: 91%
MCF7
  IC50: 0.476 nM
Mus musculus [8]
  % survivors: 40%
NCI/ADR-RES
  IC50: 8.56 nM
HOP-62
  IC50: 1.25 nM
LOX IMVI
  IC50: 0.577 nM
ACHN
  IC50: 1.28 nM
A498
  IC50: 3.95 nM
KM12
  IC50: 1.78 nM
Mus musculus [9]
  ILS at 0.05 mg/kg: 59%
SF-539
  IC50: 1.24 nM
K562
  IC50: 3.76 nM
MOLT-4
  IC50: 0.375 nM
Mus musculus [10]
  Platelet: 1.1 10e6 ul-1
UO-31
  IC50: 4.05 nM
HL-60
  IC50: 1.4 nM
Mus musculus [11]
  MCHC: 36.7 g/dL
UACC-257
  IC50: 2.46 nM
MDA-N
  IC50: 2.22 nM
NCI-H522
  IC50: 0.238 nM
[12]
  IC50: 0.4 nM
